Measurements collected from several papers.
Protocols differ between the studies behind these lines.
Target: Interferon-induced, double-stranded RNA-activated protein kinase (EIF2AK2, Homo sapiens, UniProt P19525)

With `CN(CCCC(F)(F)F)c1nccc(-c2cnn3ncccc23)n1` the remaining binding was 100% (binding; 1 µM).
For `CCOC(=O)c1cc2cc(-c3cc(C(=O)NCc4ccc(C(=O)O)cc4)nn3C)ccc2[nH]1`, the remaining binding was 100% (cell-free assay; competition with immobilised ligand; 0.1 µM).
`COc1cnc(Nc2cccc(S(N)(=O)=O)c2)nc1N1CCN(c2ccccc2)C(=O)C1` has a remaining binding of 99% (binding; competition with immobilised ligand; 1 µM).
For `FC(F)(F)Oc1cccc(-c2cnc3ccc(-c4ccncc4)nn23)c1`, the remaining binding was 65% (cell-free assay; competition with immobilised ligand; 5 µM).
The remaining binding of `O=C(O)c1cc(-c2ccc(C3CCNCC3)cc2)c2ccc(-c3ccc(C(F)(F)F)cc3)cc2c1` is reported as 100% (cell-free assay; competition with immobilised ligand; 1 µM).
`CN(c1nccc(-c2cnn3ncccc23)n1)C1CC1` has a remaining binding of 100% (binding; 1 µM).
The remaining binding of `CCS(=O)(=O)c1cc2cc(C[C@](O)(CC(C)(C)c3ccc(F)cc3C(N)=O)C(F)(F)F)[nH]c2cn1` is reported as 52% (cell-free assay; competition with immobilised ligand; 1 µM).
`N[C@@H]1CCN(c2nccc(-c3cnn4ncccc34)n2)C1` has a remaining binding of 100% (binding; 1 µM).
With `CNC(=O)[C@@H]1CC[C@@H](n2c(-c3ccc4cnccc4c3)nc3ccc(C(=O)NCc4cccc(C(N)=O)c4)cc32)C1` the remaining binding was 94% (binding; competition with immobilised ligand; 1 µM).
`O=C(c1ccc(Nc2nccc(-c3cc4ccccc4s3)n2)cc1)N1CCC(N2CCCC2)CC1` gave a remaining binding of 21% (binding; competition with immobilised ligand; 1 µM).
With `CN(C)c1ncnc(-c2ccc3nc(Nc4cc(CN5CCN(C(=O)CC(F)(F)F)CC5)ccn4)[nH]c3c2)c1Cl` the remaining binding was 100% (cell-free assay; competition with immobilised ligand; 1 µM).
For `CC1CCCN1c1nccc(-c2cnn3ncccc23)n1` (centres unmarked), the remaining binding was 100% (binding; 1 µM).
With `O=C(O)[C@H]1[C@H](Cn2nnc3ccccc3c2=O)CC[C@@H]1C(=O)c1ccc(OCCC2CCOCC2)cc1` the remaining binding was 91% (cell-free assay; competition with immobilised ligand; 1 µM).
With `O=C(Nc1c[nH]nc1C(=O)NC1CCNCC1)c1cc(F)cc(F)c1` the remaining binding was 100% (binding; competition with immobilised ligand; 1 µM).
For `CN(C)c1ncc(F)c(-c2cnn3ncccc23)n1`, the remaining binding was 100% (binding; 1 µM).
For `O=C(NCc1ncc(C(F)(F)F)cc1Cl)c1ccc2c(c1)C1(CCS(=O)(=O)CC1)[C@@H](C1CC1)N2S(=O)(=O)c1ccc(F)cc1`, the remaining binding was 97% (cell-free assay; competition with immobilised ligand; 1 µM).
The remaining binding of `O=C(NCCCN1CCOCC1)c1ccc(Nc2ncc(Cl)c(-c3ccc(Cl)s3)n2)cc1` is reported as 58% (binding; competition with immobilised ligand; 1 µM).
`C[C@@H]1CCN(c2nccc(-c3cnn4ncccc34)n2)C1` has a remaining binding of 83% (binding; 1 µM).
`COc1ncc2cc3ccccc3nc2c1C#N` gave a remaining binding of 100% (cell-free assay; competition with immobilised ligand; 5 µM).
The remaining binding of `O=C(c1ccc(Nc2ncc(Cl)c(-c3ccc(Cl)s3)n2)cc1)N1CCC(N2CCCC2)CC1` is reported as 14% (binding; competition with immobilised ligand; 1 µM).
